assay: Toxicity liver stage against HepG2, at 10uM; type: cell-based; set-up: test concentration 10 uM, cell line HepG2-A16-CD81EGFP; settings: human, HepG2-A16-CD81EGFP cells; read-out: INHIBITION
Outline: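 Uninfected HepG2-A16-CD81EGFP cells, 3 × 10^3 per well, 1536-well, plated on prespotted compound at 10 μM final, parasite-free screening media added to match infected plates; puromycin 10 μM positive, DMSO 0.5% negative; run in parallel with 48 h PbLuc assay at 37 °C, 5% CO2; viability by CellTiter-Glo luminescence, normalized to controls.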

| Structure (SMILES) | cytotoxicity at 10 µM |
| --- | --- |
| Cc1noc([C@@H]2C[C@H](NC(=O)C3CCCCC3)CN2C)n1 | -4.89% |
| COc1nn(C)cc1C(=O)N1CCC(C)CC1 | 5.97% |
| CC(=O)c1cccc(NC(=O)Cn2cnc(-c3cccs3)cc2=O)c1 | -4.44% |
| O=C(NC1CCN(c2ccc(-c3ccccc3F)nn2)C1)c1cc[nH]n1 (stereo not drawn) | 3.17% |
| Cc1cc(CNC(=O)c2cnoc2C)c(C)o1 | -6.32% |
| O=C(c1cnccn1)N1CCC2(CC1)C(=O)NCC2c1ccccc1 (stereo not drawn) | -3.68% |
| CS(=O)(=O)NC[C@]12COC[C@H]1CN(C(=O)c1ccncn1)C2 | 9.2% |
| Cc1cc(-n2nnc(C(=O)O)c2-c2ccncc2)ccc1F | 6.31% |
| COC(=O)CC(c1ccc(OC)c(OC)c1OC)c1c(O)n[nH]c1C (stereo not drawn) | 4.02% |
| CS(=O)(=O)Nc1ccn(Cc2ccc(Br)cc2)n1 | 10.9% |
| O=C(CCn1ncc2c(Cl)cccc21)NCCCO | 7.63% |
| CCn1nc(C)c2nnn(CC(=O)Nc3ccccc3)c(=O)c21 | 9.02% |
| Cc1c(C2=NS(=O)(=O)N(C)C(C(=O)Nc3ccc(Br)cc3)=C2)cnn1C | 11.7% |
| CCc1cc(C(=O)N2CCC(c3cc4ncccc4cn3)CC2)no1 | -14.4% |
| Cc1ccc(-c2nc(CCNCc3ccncc3)co2)cc1 | -4.96% |
| CN(Cc1ccccc1)C(=O)c1cc2c(c(S(N)(=O)=O)c1)CCC2 | -41.5% |
| CC(C)c1cc(N2CCC(NS(C)(=O)=O)C2)nc(C(C)C)n1 (stereo not drawn) | 4.34% |
| Cc1ccc(CN(C)C(=O)CCn2c(=O)n(C)c3ccccc32)o1 | 4% |
| COc1ccc(C(C)NCCC(N)=O)cc1F (stereo not drawn) | -7.77% |
| O=C(NCc1nnc2n1CCC2)c1ccc(Br)s1 | 2.74% |
| COCCCNc1cc(C(=O)N2CCOCC2)ccc1C | 7.1% |

| Structure (SMILES) | cytotoxicity at 10 µM |
| --- | --- |
| COCCOc1ccc(CNC2CCc3ncnn3C2)cc1OC (stereo not drawn) | -7.2% |
| CCCN1CCC(NC(=O)c2ccnc(SCC)c2)CC1 | -4.14% |
| O=C(NCCc1nnc2n1CCC2)N(Cc1ccco1)C1CCCC1 | 5.04% |
| Cc1ccc(C(=O)N2CCOC(c3nc(C(C)(C)C)n[nH]3)C2)c(=O)[nH]1 (stereo not drawn) | 1.31% |
| CCCNC(=O)CCNC(=O)c1sc2ccc(F)cc2c1C | 3.33% |
| CC(C)(C)OC(=O)N1CCC[C@H](NCc2cc[nH]c2)C1 | 1.05% |
| CC1(C)CN(C(=O)Nc2ccc(Cn3cccn3)cc2)CCO1 | 45.1% |
| Cc1cc(NC(=O)Nc2ccc3c(ccn3CCN(C)C)c2)n(C)n1 | 3.38% |
| COC(=O)CCC(=O)NC1CCCc2cc(OC(F)F)ccc21 (stereo not drawn) | -4.52% |
| CCC1CCCCCN1C(=O)c1cc(C#N)c(SC)[nH]c1=O (stereo not drawn) | 12% |
| CC(SCC(=O)N(C)CC(=O)NC1CC1)c1cc(F)ccc1F (stereo not drawn) | 8.13% |
| Cc1nc(CN(CCS(C)(=O)=O)C(C)C)no1 | 0.329% |
| CN(C)c1cccc(C2CCCN2CCCN2CCOC2=O)c1 (stereo not drawn) | -10.2% |
| CN(CCNC(=O)Nc1cnn(C)c1)Cc1ccc(F)cc1 | 7.72% |
| CCN1CCNC(=O)C12CCN(C(=O)Cc1ccccn1)CC2 | 4.71% |
| CN(C)Cc1nc(-n2cnc(C(=O)NCC3CC3)c2)n2ccccc12 | 1.55% |
| O=C(c1ccc[nH]1)N1CCCn2cnc(COCC3CC3)c2C1 | -73.6% |
| Cc1nc(COC[C@H]2CCC[C@]23CN(C2CCOC2)CCO3)cs1 (stereo partly drawn) | -79.5% |
| CN(Cc1ccccn1)c1nccc(N2CCN[C@H]3CS(=O)(=O)C[C@H]32)n1 | 10.5% |
| CC(C)c1cc(NCC2(N(C)C)CCCC2)ncn1 | 4.22% |
| COc1ccc(Oc2cccnc2)cc1CN1CCCC1 | 2.67% |

| Structure (SMILES) | cytotoxicity at 10 µM |
| --- | --- |
| COCCCN(Cc1cnc(C2CCCCC2)nc1)C1CCN(C)CC1 | -4.43% |
| NC(=O)Cn1ccnc1C1CCCN(Cc2nc3ccccc3s2)C1 (stereo not drawn) | -17% |
| COCCc1noc(-c2cn(Cc3ccccc3C)nn2)n1 | 3.15% |
| O=S1(=O)CCC(n2nc(Cc3cccs3)nc2-c2cnccn2)C1 (stereo not drawn) | -6.33% |
| COc1nc2c(cc1C(=O)NCCCc1nnc(N)s1)CCC2 | 4.37% |
| Fc1ccccc1Cc1noc(CN2CCC(C3CCCCC3)C2)n1 (stereo not drawn) | 0.372% |
| CC(C)Oc1cc(N2CCN(Cc3ccsc3)C(CCO)C2)nc(N)n1 (stereo not drawn) | -6.35% |
| Cc1ccccc1SCC(=O)Nn1cnnc1 | -43.1% |
| Cn1ccnc1SCCNc1ccnc(C(F)(F)F)n1 | -50.4% |
| c1ccc(CN(Cc2cccc3cnccc23)CC2CCCO2)nc1 (stereo not drawn) | -5.68% |
| Cc1cc(N2CCC(n3cc(CN4CCNCC4)nn3)CC2)ccn1 | -1.83% |
| COc1cc(F)ccc1-c1cc(N)ccn1 | -9.5% |
| COc1cccc(OC2CN(C(=O)c3ccnc(OC)c3)C2)c1 | -6.52% |
| O=c1cc(N2CCNCC2)cnn1CCCn1cccn1 | -48% |
| Cn1cc(-c2c(C#N)c(N)nc3c2CCc2[nH]ccc2-3)cc1C#N | -1.68% |
| CCn1cc(CN2CCC(CCC(=O)Nc3ccccc3Cl)CC2)cn1 | -0.99% |
| CCc1nc(N)nc(N2CCCC3(CCOCC3)C2)c1C | -123% |
| C1CCC(c2nnc3sc(C4CCCO4)nn23)C1 (stereo not drawn) | 8.61% |
| CC(c1cccc(-c2cn(Cc3ccoc3)nn2)c1)N(C)C (stereo not drawn) | 1.35% |
| CCc1cccc(OCCN(C)C(=O)c2ccccc2NCC(=O)O)c1 | -2.69% |
| Cc1cccnc1C(=O)N1CCCC(c2[nH]ncc2S(C)(=O)=O)C1 (stereo not drawn) | 7.58% |

| Structure (SMILES) | cytotoxicity at 10 µM |
| --- | --- |
| O=C(NCc1ccccc1Cn1cncn1)C1CC1 | -11.3% |
| CCOc1ccccc1N1CCN(C(=O)NCc2cc[nH]n2)CC1 | 5.48% |
| CC(C(=O)NCc1ccnc(N(C)C)c1)n1cccn1 (stereo not drawn) | -13.8% |
| CCc1ncc(C(=O)N2CCCC2Cn2cccn2)s1 (stereo not drawn) | -9.67% |
| c1cnnc(N2CCCC2CNCc2cc[nH]n2)c1 (stereo not drawn) | -0.807% |
| Cc1nc(-c2ccsc2)ccc1C(=O)NCCC(=O)N1CCCC1 | -9.57% |
| O=C(NCCn1nc2ccccn2c1=O)c1cccc2[nH]ncc12 | -0.472% |
| CNCc1ccc([C@@H]2CN(C)C[C@H]2C(N)=O)cc1 | 7.67% |
| CNC(=O)C(C)(C)N1CCC[C@H]1C(=O)NCCN(C)C | 2.2% |
| Cc1noc(C)c1CN1CCCC2(CCN(CC3CCCC3)C2)C1 (stereo not drawn) | -4.1% |
| CC(C)N1CCC2(CC1)C(=O)N(CCN(C)C)c1ccccc12 | -121% |
| CNCC(=O)N1CCCC(c2nccnc2Oc2cccc(F)c2)C1 (stereo not drawn) | 6.87% |
| c1cn2c(n1)CN(Cc1ccsc1)CC(Cn1cncn1)C2 (stereo not drawn) | -74.8% |
| COc1ncccc1CN1C[C@H]2CCN(C(C)C)C[C@H]2C1 | 2% |
| O=C(NC1CC2(CCN(CCO)CC2)c2ccccc21)c1ccno1 (stereo not drawn) | -12.2% |
| Cn1ccnc1C(=O)N[C@@H]1CN(Cc2ccc(F)cc2)[C@@H]2CCCO[C@@H]21 | -111% |
| CCS(=O)(=O)N1CC[C@@H]2[C@H](CC1)N(Cc1cccc(C)n1)CCS2(=O)=O | -3.98% |
| CCCn1ncc(-c2ccnc(N[C@@H]3C[C@H]4CC[C@@H]3C4)n2)c1C | 0.541% |
| CCCS(=O)(=O)N1C[C@@H]2C[C@H](C(=O)N(C)C)[C@H](C1)O2 | -74% |
| CN1CCN(C=C2N=C(c3cc(-c4ccccc4F)n[nH]3)ON2)CC1 | -4.92% |

Reference: ChEMBL document CHEMBL4513216, “Probing the Open Global Health Chemical Diversity Library for Multistage-Active Starting Points for Next-Generation Antimalarials” (ACS Infect Dis, 2020)
